The list is not random: actives were taken first. Their share in the collection is about 3.7%.
EP2 antag: human EP2 receptor antagonists, primary screen, TR-FRET cAMP, C6 glioma cells; C6 glioma cells expressing human EP2; cells stimulated with saturating PGE2; 260,000 compounds, 0.52% hits; inhibition, % at 25 µM;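 active = percent inhibition above 40 after rounding to a whole number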;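 note: rat C6 glioma host cells with rolipram phosphodiesterase inhibitor present; the protocol text gives 20 µM as final concentration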
Target sequence (P43116 whole entry, looked up): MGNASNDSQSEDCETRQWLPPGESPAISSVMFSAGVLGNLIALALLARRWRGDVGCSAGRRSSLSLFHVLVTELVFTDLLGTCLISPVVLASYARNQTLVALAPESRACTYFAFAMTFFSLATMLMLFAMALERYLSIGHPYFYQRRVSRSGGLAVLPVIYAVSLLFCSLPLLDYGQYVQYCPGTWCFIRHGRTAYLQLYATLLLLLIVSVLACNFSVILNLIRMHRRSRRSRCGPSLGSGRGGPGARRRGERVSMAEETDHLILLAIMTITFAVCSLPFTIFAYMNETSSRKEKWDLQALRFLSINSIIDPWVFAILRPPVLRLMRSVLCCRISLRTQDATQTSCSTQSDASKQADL
OX1R antag-1: OX1R (HCRTR1) antagonists, primary screen, fluorescence, CHO/OX1R cells, Fluo-8 calcium, orexin A; inhibition, % at 5 µM; Orexin/Hypocretin receptor type 1 (Homo sapiens), O43613; 330,000 compounds, 0.43% hits; Fluo-8 calcium fluorescence;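 active = inhibition above its plate's threshold, mean inhibition of all tested compounds on the plate plus 3 SD, cut at about 37% in these data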;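 note: 0% = orexin A challenge wells and 100% = SB-334867-A antagonist wells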
OX1R antag-2: antagonists of human orexin 1 receptor (OX1R); Orexin/Hypocretin receptor type 1 (Homo sapiens), O43613; OX1R-expressing cells, FRET antagonist read-out; inhibition, % at 6.6 µM; 330,000 compounds, 1.8% hits; AID 485270, 2010; in the data active = inhibition mostly above about 38%, no sharp cut-off; inactive = mostly below about 40%;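 note: 0% = agonist challenge alone and 100% = reference antagonist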
EP2 mod: EP2 receptor modulators, cAMP readout, primary screen, cell-based, HTRF cAMP, PGE2 stimulation; 260,000 compounds, 0.83% hits; AID 940, 2007; induction, % at 25 µM; Prostaglandin E2 receptor EP2 subtype (Homo sapiens), P43116; EP2-expressing cells, cAMP HTRF FRET, PGE2 co-stimulation;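 active = compounds whose cAMP rise, as percent of the full-agonist control response, exceeds 60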;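 note: rat C6 glioma line stably carrying human EP2 under a CMV promoter; the protocol text gives 20 µM as final concentration; 100% = response of wells given 1 µM PGE2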
CHO parental Ca: ATP-evoked calcium signal inhibitors, parental CHO, primary screen, counter-screen for OX1R antagonist project, cell-based, fluorescence, Fluo-8 calcium dye | parental CHO-K1, ATP-induced calcium, Fluo-8 fluorescence | inhibition, % at 5.6 µM | 330,000 compounds, 0.63% hits;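 active = inhibition above that plate's mean sample inhibition plus 3 SD, cut at about 26% in these data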;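 note: 0% = ATP-challenged DMSO wells and 100% = DMSO wells without ATP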
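Material: parental CHO cells / Compound: single nominal dose of 5.6 µM per compound / Signal: Fluo-8 fluorescence / Replicates: singlicate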
GPR7 antag: GPR7 receptor antagonists, primary screen, cell-based, fluorescence, single concentration | GPR7-expressing cells, fluorescence antagonist assay | inhibition, % at 4.4 µM | 290,000 compounds, 1.1% hits; in the data active = inhibition above about 16%, passing the limit was not always enough;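 note: cells stimulated with the agonist NPW; 0% = agonist with vehicle and 100% = vehicle without agonist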
GPR7 antag cf: GPR7 receptor antagonists, confirmation, cell-based, fluorescence, single concentration. GPR7-expressing cells, calcium fluorescence antagonist mode. shares compounds with GPR7 antag. inhibition, % at 4.4 µM. 2,400 compounds, 52% hits; in the data active = inhibition above about 24%;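 note: stimulated with the GPR7 agonist NPW; 0% = agonist plus vehicle and 100% = vehicle alone without agonist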
MCHR1 antagonist: MCHR1 antagonists in cells, counter-screen for GPR7 antagonist project, cell-based, fluorescence, human; shares compounds with GPR7 antag; MCHR1-expressing cells, fluorescence antagonist assay; inhibition, % at 4.4 µM; 2,400 compounds, 62% hits; in the data active = inhibition above about 22%;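 note: 0% = vehicle with agonist and 100% = vehicle without agonist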
* = called active by the depositor; x = no result shown.

SMILES	EP2 antag	OX1R antag-1	OX1R antag-2	EP2 mod	CHO parental Ca	GPR7 antag	GPR7 antag cf	MCHR1 antagonist
COc1ccc(S(=O)(=O)N(CC(=O)N2CCN(c3ccccc3)CC2)c2ccccc2)cc1	7.0	-11.7	23.2	-16.2	-2.9	-1.6	x	x
O=C(O)CCCN1C(=O)c2cccc3cccc(c23)C1=O	x	-4.1	46.1	x	-4.0	-6.5	x	x
NS(=O)(=O)c1ccc(CCNC(=O)COC(=O)C2CCC2)cc1	x	-12.9	19.2	x	-17.5	38.4*	-3.4	-5.4
C[C@@H](NCCc1ccc(O)cc1)[C@@H](O)c1ccc(O)cc1	9.3	1.6	10.9	17.2	2.5	x	x	x
COc1ccccc1/C=N/NC(=O)c1cccc(OC(F)(F)C(F)F)c1	19.9	-21.1	3.2	-78.0	-5.3	-1.8	x	x
O=C(/C=C/c1c[nH]c2ccccc12)c1ccccc1	7.8	12.1	52.5	-15.7	1.8	-5.1	x	x
COc1ccc(Cl)cc1N(C(=O)c1ccco1)C(C(=O)NC1CCCC1)c1ccco1 (stereo unspecified)	x	-25.5	32.8	x	-16.4	28.5*	28.0*	22.4*
CN1CCN(C2=Cc3ccccc3Sc3cc(F)c(Cl)cc32)CC1	12.1	-13.5	7.8	16.8	-6.4	27.0*	37.9*	57.7*
CC(C)CNS(=O)(=O)c1ccc(NC(=O)Cn2nc(-c3ccc(F)cc3)ccc2=O)cc1	7.0	-5.3	16.1	-87.5	-15.9	33.3*	-1.0	8.4
COc1ccc(-c2ccc(NS(=O)(=O)c3ccc([N+](=O)[O-])cc3)cc2)nn1	x	-15.2	7.1	x	5.7	-4.9	x	x
Cc1ccc(-c2ccc(CO)o2)cc1N	4.1	-10.0	16.6	1.9	-9.3	-11.3	x	x
O=S(=O)(c1ccc(Cl)cc1)N(Cc1ccccn1)Cc1ccccn1	x	-20.7	-2.0	x	-18.6	36.0*	-2.9	-2.3
Cc1ccc(C2C(C(=O)c3sc(C)nc3C)=C(O)C(=O)N2CCN2CCOCC2)o1 (stereo unspecified)	-2.5	-4.6	26.8	-6.5	4.9	5.3	x	x
Cc1ccccc1N=Nc1ccc(O)c2ncccc12	11.0	25.6	13.3	-17.8	43.6	-1.7	x	x
O=C(NC1CCCCC1)c1ccc(S(=O)(=O)NCc2ccco2)cc1	-3.4	-14.4	11.5	15.3	-7.7	34.2*	21.8	24.9*
COc1ccc2c(COC(=O)CNS(=O)(=O)c3ccccc3)cc(=O)oc2c1	x	-17.3	7.7	x	-12.1	x	x	x
CCc1ccccc1NC(=O)c1cc([N+](=O)[O-])ccc1N1CCOCC1	x	-12.6	36.3	x	-15.4	33.1*	-4.1	4.6
CCOC(=O)/C(N=Nc1c(C)n(C)n(-c2ccccc2)c1=O)=C(\C)O	12.9	-27.8	22.4	12.0	-12.9	0.5	x	x
COc1ccccc1N1CCN(C(=O)COc2ccc(Cl)cc2Br)CC1	9.5	-16.8	22.3	-5.8	-14.8	28.4*	47.7*	46.9*
Nc1nnnn1CC(=O)OCc1cccc(Br)c1	7.5	-8.9	14.0	0.1	-2.3	27.2*	-2.9	1.1
COc1cccc(-n2ccnc2SCC(=O)Nc2cc(OC)ccc2OC)c1	9.0	3.2	31.9	10.1	-45.3	38.3*	19.5	37.7*
Cc1ccccc1CNC(=O)c1ccc(CSCc2ccccc2)cc1	13.4	-14.7	36.1	-16.2	-12.9	31.7*	24.9*	48.4*
